Data from article PMC3873039 (Anti-Cancer Agents in Medicinal Chemistry, 2013).

Columns and labels:
KG1a [1] = assay: CellTiter-Glo luminescent cell viability assay; format: cell-based, human; conditions: 24 h; for IC50: Homo sapiens, KG-1a, read-out: IC50 (50% inhibition of cellular proliferation); for The lowest dose of polyphenols at which there was a significant inhibition of cell proliferation compared to the vehicle control: KG1a, doses 0, 2, 10, 50, 250, 500 µM, p<0.05
Summary of the method: (§1)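 Cells grown in RPMI 1640 with 10% FBS, 1.5 mM L-glutamine and penicillin/streptomycin at 37 °C, 5% CO2. Seeded at 2.5 x 10³ cells/well and exposed 24 h to ethanol-dissolved test compound (0, 2, 10, 50, 250, 500 µM) with 0.1% ethanol vehicle. ATP luminescence normalized to vehicle (100%). IC50 taken from linear regression. Lowest significant dose set by one-way ANOVA/Tukey, p<0.05. Triplicates, three independent experiments.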

CCRF-CEM [2] = assay: Cell cycle analysis, propidium iodide flow cytometry; format: cell-based, human; conditions: IC50 dose, 24 h; for Percentage of cells in G0/G1 phase of cell cycle (significant accumulation): vehicle control G0/G1 = 41.9%
Summary of the method: (§2)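 Seeded at 0.5 x 10^6 cells per well in 12-well plates and treated 24 h at the IC50 concentration of each test compound from CellTiter-Glo. Cells were pelleted (400 g, 5 min), PBS-washed and fixed in 80% ethanol overnight at -20 °C. Staining used 50 µg/mL PI plus RNase overnight at 4 °C.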

CCRF-CEM [3] = assay: Hoechst 33342 nuclear morphological analysis of apoptosis; format: cell-based; conditions: Homo sapiens, 24 h, read-out: AP50 (50% induction of apoptosis), Hoechst 33342 staining (Hoe)
Summary of the method: (§3)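 Seeded at 0.5 x 10⁶ cells/well in 12-well plates and treated 24 h. Cells were pelleted (400 g, 5 min, 4 °C), washed in PBS, fixed in 4% paraformaldehyde, cytospun, air-dried, then stained with 10 μg/ml Hoechst 33342 for 10 min in the dark. Fluorescence microscopy: 200 cells counted, scored by condensed/intense nuclei, shrinkage, blebbing and apoptotic bodies. % apoptotic nuclei calculated. AP50 = concentration giving 50% apoptotic cells.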

K562 [4] = assay: NucView caspase 3 activity assay by flow cytometry; format: cell-based, human; conditions: for EC50: Homo sapiens, K562, 24 h, read-out: AP50 (50% induction of apoptosis), Caspase 3 activity assay (C3); for The lowest dose of polyphenols at which there was a significant induction of apoptosis compared to the vehicle control: K562, caspase 3 activity, 24 h, p<0.05
Summary of the method: (§4)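 Seeded at 0.5 x 10⁶ cells/well and treated 24 h, with series of 0–50 or 0–250 µM depending on compound. Normalized to vehicle (0% apoptosis). Mean ± STD, three independent experiments in triplicate. One-way ANOVA/Tukey, p<0.05. AP50 = concentration giving 50% apoptotic cells.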

K562 [5] = assay: Cell cycle analysis, propidium iodide flow cytometry; format: cell-based, human; conditions: K562, IC50 dose, 24 h; vehicle control G0/G1 = 53.7%
Summary of the method: as §2

K562 [6] = assay: CellTiter-Glo luminescent cell viability assay; format: cell-based, human; conditions: K562, 24 h, doses 0, 2, 10, 50, 250, 500 µM, p<0.05
Summary of the method: as §1

KG1a [7] = assay: NucView caspase 3 activity assay by flow cytometry; format: cell-based, human; conditions: 24 h; for EC50: Homo sapiens, KG-1a, read-out: AP50 (50% induction of apoptosis), Caspase 3 activity assay (C3); for The lowest dose of polyphenols at which there was a significant induction of apoptosis compared to the vehicle control: KG1a, caspase 3 activity, p<0.05
Summary of the method: as §4

MOLT-3 [8] = assay: CellTiter-Glo luminescent cell viability assay; format: cell-based, human; conditions: MOLT-3, 24 h, doses 0, 2, 10, 50, 250, 500 µM, p<0.05
Summary of the method: as §1

U937 [9] = assay: CellTiter-Glo luminescent cell viability assay; format: cell-based, human; conditions: U937, 24 h, doses 0, 2, 10, 50, 250, 500 µM, p<0.05
Summary of the method: as §1

HL60 = assay: NucView caspase 3 activity assay by flow cytometry; format: cell-based, human; conditions: for The lowest dose of polyphenols at which there was a significant induction of apoptosis compared to the vehicle control: HL60, caspase 3 activity, 24 h, p<0.05; for EC50: Homo sapiens, HL-60, 24 h, read-out: AP50 (50% induction of apoptosis), Caspase 3 activity assay (C3)
Summary of the method: as §4

THP-1 [10] = assay: NucView caspase 3 activity assay by flow cytometry; format: cell-based, human; conditions: for EC50: Homo sapiens, THP-1, 24 h, read-out: AP50 (50% induction of apoptosis), Caspase 3 activity assay (C3); for The lowest dose of polyphenols at which there was a significant induction of apoptosis compared to the vehicle control: THP-1, caspase 3 activity, 24 h, p<0.05
Summary of the method: as §4

K562 [11] = assay: Hoechst 33342 nuclear morphological analysis of apoptosis; format: cell-based; conditions: Homo sapiens, K562, 24 h, read-out: AP50 (50% induction of apoptosis), Hoechst 33342 staining (Hoe)
Summary of the method: as §3

MOLT-3 [12] = assay: NucView caspase 3 activity assay by flow cytometry; format: cell-based, human; conditions: for EC50: Homo sapiens, MOLT-3, 24 h, read-out: AP50 (50% induction of apoptosis), Caspase 3 activity assay (C3); for The lowest dose of polyphenols at which there was a significant induction of apoptosis compared to the vehicle control: MOLT-3, caspase 3 activity, 24 h, p<0.05
Summary of the method: as §4

[13] = test system: non-tumor cord blood (CD34+) cells; assay: CellTiter-Glo luminescent cell viability assay; format: cell-based; conditions: 24 h; for IC50: read-out: IC50 (50% inhibition of cellular proliferation), CD34+ non-tumour control cells, 24 h treatment; for The lowest dose of polyphenols at which there was a significant inhibition of cell proliferation compared to the vehicle control: CD34+ non-tumour control cells, doses 0, 2, 10, 50, 250, 500 µM, p<0.05
Summary of the method: as §1

THP-1 [14] = assay: Cell cycle analysis, propidium iodide flow cytometry; format: cell-based, human; conditions: THP-1, IC50 dose, 24 h; vehicle control G0/G1 = 42.3%
Summary of the method: as §2

[15] = test system: non-tumor progenitor cells (CD34+); assay: Cell cycle analysis, propidium iodide flow cytometry; format: cell-based; conditions: 24 h, within the IC50 ranges used to treat the leukemic cell lines
JURKAT = assay: CellTiter-Glo luminescent cell viability assay; format: cell-based, human; conditions: 24 h, doses 0, 2, 10, 50, 250, 500 µM, p<0.05
Summary of the method: as §1

non-tumor cells (CD34+) [16] = assay: Hoechst 33342 nuclear morphological analysis of apoptosis; format: cell-based; conditions: 24 h, read-out: AP50 (50% induction of apoptosis), Hoechst 33342 staining (Hoe)
Summary of the method: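 CD34+ cells treated 24 h across the IC25–IC50 range, then pelleted (400 g, 4 °C) and fixed in 4% paraformaldehyde/PBS. Cytospins were air-dried and stained with 10 μg/ml Hoechst 33342 for 10 min in the dark, then viewed by fluorescence microscopy. 200 cells were scored per sample as % apoptotic nuclei (shrinkage, blebbing, chromatin condensation, apoptotic bodies). AP50 = concentration giving 50% apoptosis.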

non-tumor cells (CD34+) [17] = assay: NucView caspase 3 activity assay by flow cytometry; format: cell-based; conditions: 24 h; for EC50: read-out: AP50 (50% induction of apoptosis), Caspase 3 activity assay (C3); for The lowest dose of polyphenols at which there was a significant induction of apoptosis compared to the vehicle control: CD34+ non-tumour control cells, caspase 3 activity, p<0.05
U937 [18] = assay: Hoechst 33342 nuclear morphological analysis of apoptosis; format: cell-based; conditions: Homo sapiens, U-937, 24 h, read-out: AP50 (50% induction of apoptosis), Hoechst 33342 staining (Hoe)
Summary of the method: as §3

THP-1 [19] = assay: CellTiter-Glo luminescent cell viability assay; format: cell-based, human; conditions: THP-1, 24 h, doses 0, 2, 10, 50, 250, 500 µM, p<0.05
Summary of the method: as §1

CCRF-CEM [20] = assay: NucView caspase 3 activity assay by flow cytometry; format: cell-based, human; conditions: 24 h; for EC50: Homo sapiens, read-out: AP50 (50% induction of apoptosis), Caspase 3 activity assay (C3); for The lowest dose of polyphenols at which there was a significant induction of apoptosis compared to the vehicle control: caspase 3 activity, p<0.05
Summary of the method: as §4

EC50 (CCRF-CEM [3]) [µM] | EC50 (K562 [4]) [µM] | EC50 (KG1a [7]) [µM] | EC50 (HL60) [µM] | EC50 (THP-1 [10]) [µM] | EC50 (K562 [11]) [µM] | EC50 (MOLT-3 [12]) [µM] | SMILES | IC50 (KG1a [1]) [µM] | The lowest dose of polyphenols at which there was a significant inhibition of cell proliferation compared to the vehicle control (KG1a [1]) [µM] | The lowest dose of polyphenols at which there was a significant induction of apoptosis compared to the vehicle control (K562 [4]) [µM] | Percentage of cells in G0/G1 phase of cell cycle (significant accumulation) (K562 [5]) | The lowest dose of polyphenols at which there was a significant inhibition of cell proliferation compared to the vehicle control (K562 [6]) [µM] | The lowest dose of polyphenols at which there was a significant induction of apoptosis compared to the vehicle control (KG1a [7]) [µM] | The lowest dose of polyphenols at which there was a significant inhibition of cell proliferation compared to the vehicle control (MOLT-3 [8]) [µM] | The lowest dose of polyphenols at which there was a significant inhibition of cell proliferation compared to the vehicle control (U937 [9]) [µM] | The lowest dose of polyphenols at which there was a significant induction of apoptosis compared to the vehicle control (HL60) [µM] | The lowest dose of polyphenols at which there was a significant induction of apoptosis compared to the vehicle control (THP-1 [10]) [µM] | The lowest dose of polyphenols at which there was a significant induction of apoptosis compared to the vehicle control (MOLT-3 [12]) [µM] | IC50 [13] [µM] | The lowest dose of polyphenols at which there was a significant inhibition of cell proliferation compared to the vehicle control [13] [µM] | other results
40 | > 250 | > 250 | 175 | > 250 | > 500 | 140 | O=c1cc(-c2ccccc2)oc2cc(O)cc(O)c12 [Chrysin] | 335 | 250 | 250 | G0/G1 =59% | 250 | 250 | 50 | 50 | 50 | 250 | 50 | > 500 | 500 | Percentage of cells in G0/G1 phase of cell cycle (significant accumulation) (CCRF-CEM [2]): G0/G1 =49.4%; Percentage of cells in G0/G1 phase of cell cycle (significant accumulation) (THP-1 [14]): G0/G1 =52.1%; Cell cycle arrest in non-tumour control cells [15]: No Arrest <250µM; The lowest dose of polyphenols at which there was a significant inhibition of cell proliferation compared to the vehicle control (JURKAT): 50 µM; EC50 (non-tumor cells (CD34+) [16]): > 500 µM; EC50 (non-tumor cells (CD34+) [17]): > 250 µM; The lowest dose of polyphenols at which there was a significant induction of apoptosis compared to the vehicle control (non-tumor cells (CD34+) [17]): 250 µM; EC50 (U937 [18]): 32 µM; The lowest dose of polyphenols at which there was a significant inhibition of cell proliferation compared to the vehicle control (THP-1 [19]): 250 µM; EC50 (CCRF-CEM [20]): 250 µM; The lowest dose of polyphenols at which there was a significant induction of apoptosis compared to the vehicle control (CCRF-CEM [20]): 50 µM
> 500 | > 10 | > 10 | 8.5 | 7.8 | > 500 | 5 | Cc1cc(O)c2c(c1)C(=O)c1cc(O)cc(O)c1C2=O [Emodin] | 15 | 2 | 2 | G0/G1 =66% | 2 | 2 | 2 | 2 | 10 | 2 | 2 | ~150 | 50 | Percentage of cells in G0/G1 phase of cell cycle (significant accumulation) (CCRF-CEM [2]): G0/G1 =50%; Percentage of cells in G0/G1 phase of cell cycle (significant accumulation) (THP-1 [14]): G0/G1= 50.8%; Cell cycle arrest in non-tumour control cells [15]: No Arrest <50µM; The lowest dose of polyphenols at which there was a significant inhibition of cell proliferation compared to the vehicle control (JURKAT): 2 µM; EC50 (non-tumor cells (CD34+) [16]): > 500 µM; EC50 (non-tumor cells (CD34+) [17]): > 10 µM; The lowest dose of polyphenols at which there was a significant induction of apoptosis compared to the vehicle control (non-tumor cells (CD34+) [17]): 10 µM; EC50 (U937 [18]): 27 µM; The lowest dose of polyphenols at which there was a significant inhibition of cell proliferation compared to the vehicle control (THP-1 [19]): 2 µM; EC50 (CCRF-CEM [20]): > 10 µM; The lowest dose of polyphenols at which there was a significant induction of apoptosis compared to the vehicle control (CCRF-CEM [20]): 10 µM
50 | > 50 | > 50 | 50 | > 50 | 205 | 50 | O=c1c(O)c(-c2ccc(O)c(O)c2)oc2cc(O)cc(O)c12 [Quercetin] | 155 | 10 | 10 | G0/G1=60% | 2 | 10 | 2 | 2 | 10 | 10 | 10 | > 500 | 250 | Percentage of cells in S phase of cell cycle (significant accumulation) (CCRF-CEM [2]; vehicle control S = 47.2%): S = 51.4%; Percentage of cells in G0/G1 phase of cell cycle (significant accumulation) (THP-1 [14]): G0/G1 =52%; Cell cycle arrest in non-tumour control cells [15]: No Arrest <50µM; The lowest dose of polyphenols at which there was a significant inhibition of cell proliferation compared to the vehicle control (JURKAT): 2 µM; EC50 (non-tumor cells (CD34+) [16]): > 500 µM; EC50 (non-tumor cells (CD34+) [17]): > 50 µM; The lowest dose of polyphenols at which there was a significant induction of apoptosis compared to the vehicle control (non-tumor cells (CD34+) [17]): 50 µM; EC50 (U937 [18]): 50 µM; The lowest dose of polyphenols at which there was a significant inhibition of cell proliferation compared to the vehicle control (THP-1 [19]): 2 µM; EC50 (CCRF-CEM [20]): 50 µM; The lowest dose of polyphenols at which there was a significant induction of apoptosis compared to the vehicle control (CCRF-CEM [20]): 2 µM
